From ChEMBL document CHEMBL1126736, “Synthesis and antiherpes virus activity of 1,5-anhydrohexitol nucleosides” (J Med Chem, 1993)
Converted amounts (≈) assume the structure as drawn.

What was measured:
Human alphaherpesvirus 1 [1] = experiment: Inhibitory concentration against HSV type 1 strain Mc Intyre in human embryonic skin muscle (ESM) fibroblast cell culture; type: functional
Method in brief: (§1)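 Assay in human embryonic skin-muscle (ESM) cells grown in 96-well trays. The value is the concentration that reduces virus-induced cytopathicity by 50%. Single representative experiment.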

Human alphaherpesvirus 1 [2] = experiment: Inhibitory concentration against HSV type 1 strain F in human embryonic skin muscle (ESM) fibroblast cell culture; type: functional; method in brief: as §1
Cytomegalovirus [3] = experiment: Inhibitory concentration against CMV strain Davis in human embryonic lung (HEL) cell culture; type: functional; settings: Human betaherpesvirus 5
Method in brief: (§2)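 Plaque-reduction assay in human embryonic lung (HEL) cells grown in 96-well trays. The value is the concentration that reduces virus plaque formation by 50%. Single representative experiment.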

L1210 = experiment: Inhibitory concentration required to reduce the growth of murine L1210 cells by 50%; type: functional, cell-based; settings: Mus musculus
Method in brief: (§3)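 Cytostatic assay. The value is the concentration that reduces the growth (viability) of the cells by 50%.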

Human alphaherpesvirus 3 [4] = experiment: Inhibitory concentration against TK-VZV strain YS-R in human embryonic lung (HEL) cell culture; type: functional
Vaccinia virus = experiment: Inhibitory concentration against VV in human embryonic skin muscle (ESM) fibroblast cell culture; type: functional; settings: Orthopoxvirus vaccinia
MOLT-4 = experiment: Inhibitory concentration required to reduce the growth of human MOLT-4 cells by 50%; type: functional, cell-based; method in brief: as §3
[5] = tested on: Human immunodeficiency virus 1; experiment: Inhibitory concentration required to achieve 50% protection of MT-4 cells against cytopathicity of […]; type: functional, organism-based; settings: Human immunodeficiency virus 1, MT4
Method in brief: (§4)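 MT-4 cells infected with HIV-1 (strain III_B) or HIV-2 (strain ROD). The value is the concentration that protects the cells from virus cytopathicity by 50%.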

Human alphaherpesvirus 3 [6] = experiment: Inhibitory concentration against TK-VZV strain 07-1 in human embryonic lung (HEL) cell culture; type: functional
Human alphaherpesvirus 1 [7] = experiment: Inhibitory concentration against HSV type 1 strain KOS in human embryonic skin muscle (ESM) fibroblast cell culture; type: functional
[8] = tested on: Human immunodeficiency virus 2; experiment: Inhibitory concentration required to achieve 50% protection of MT-4 cells against cytopathicity of […]; type: functional, organism-based; settings: Human immunodeficiency virus 2, MT4; method in brief: as §4
Human alphaherpesvirus 3 [9] = experiment: Inhibitory concentration against VZV strain YS in human embryonic lung (HEL) cell culture; type: functional
Human alphaherpesvirus 3 [10] = experiment: Inhibitory concentration against VZV strain OKA in human embryonic lung (HEL) cell culture; type: functional
ESM = experiment: Inhibitory concentration required for morphologic alteration in normal cell in human embryonic skin muscle (ESM) fibroblast cell culture; type: functional
Method in brief: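 Uninfected ESM cells in 96-well trays, examined under the microscope. The value is the minimal concentration that causes a detectable change in normal cell morphology. Tested up to 400 μg/mL. Single representative experiment.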

HEL = experiment: Inhibitory concentration required to inhibit cell growth by 50% in human embryonic lung (HEL) cell culture; type: functional
Method in brief: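 Uninfected HEL cells grown in 96-well trays. The value is the concentration that reduces cell growth by 50%. Single representative experiment.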

CCRF-CEM = experiment: Inhibitory concentration required to reduce the growth of human CEM cells by 50%; type: functional, cell-based; method in brief: as §3
Cytomegalovirus [11] = experiment: Inhibitory concentration against CMV strain AD169 in human embryonic lung (HEL) cell culture; type: functional; settings: Human betaherpesvirus 5; method in brief: as §2
Human alphaherpesvirus 2 [12] = experiment: Inhibitory concentration against HSV type 2 strain 196 in human embryonic skin muscle (ESM) fibroblast cell culture; type: functional; method in brief: as §1
Human alphaherpesvirus 1 [13] = experiment: Inhibitory concentration against TK-HSV type 1 strain B2006 in human embryonic skin muscle (ESM) fibroblast cell culture; type: functional; method in brief: as §1
Human alphaherpesvirus 2 [14] = experiment: Inhibitory concentration against HSV type 2 strain Lyons in human embryonic skin muscle (ESM) fibroblast cell culture; type: functional; method in brief: as §1
MT4 = experiment: Inhibitory concentration required to reduce the growth of human MT-4 cells by 50%; type: functional, cell-based; method in brief: as §3
Human alphaherpesvirus 2 [15] = experiment: Inhibitory concentration against HSV type 2 strain G in human embryonic skin muscle (ESM) fibroblast cell culture; type: functional; method in brief: as §1
[16] = tested on: Vesicular stomatitis virus; experiment: Inhibitory concentration against VSV in human embryonic skin muscle (ESM) fibroblast cell culture; type: functional
FM3A = experiment: Inhibitory concentration required to reduce the growth of murine FM3A cells by 50%; type: functional, cell-based; settings: Mus musculus; method in brief: as §3

Row | SMILES | MIC (Human alphaherpesvirus 1 [1]) | MIC (Human alphaherpesvirus 1 [2]) | MIC (Cytomegalovirus [3]) | MIC (Human alphaherpesvirus 3 [4]) | MIC (Vaccinia virus) | MIC (Human alphaherpesvirus 3 [6]) | MIC (Human alphaherpesvirus 1 [7]) | MIC (Human alphaherpesvirus 3 [9]) | MIC (Human alphaherpesvirus 3 [10]) | MIC (ESM) | MIC (HEL) | MIC (Cytomegalovirus [11]) | MIC (Human alphaherpesvirus 2 [12]) | MIC (Human alphaherpesvirus 1 [13]) | MIC (Human alphaherpesvirus 2 [14]) | MIC (Human alphaherpesvirus 2 [15]) | MIC [16] | also measured
1 | O=c1[nH]c(=O)n(C2COC(CO)C(O)C2)cc1I (configuration not stated) | 0.07 µg/mL (≈ 0.19 µM) | 0.07 µg/mL (≈ 0.19 µM) | > 10 µg/mL | > 100 µg/mL | > 200 µg/mL | > 100 µg/mL | 0.07 µg/mL (≈ 0.19 µM) | > 100 µg/mL | > 100 µg/mL | > 400 µg/mL | > 50 µg/mL | > 10 µg/mL | 0.07 µg/mL (≈ 0.19 µM) | > 200 µg/mL | 0.07 µg/mL (≈ 0.19 µM) | 0.07 µg/mL (≈ 0.19 µM) | > 200 µg/mL | IC50 (L1210): > 100 µg/mL; IC50 (MOLT-4): > 100 µg/mL; IC50 [5]: > 100 µg/mL; IC50 [8]: > 100 µg/mL; IC50 (CCRF-CEM): > 100 µg/mL; IC50 (MT4): > 100 µg/mL; IC50 (FM3A): > 100 µg/mL
2 | Nc1nc2c(ncn2COCCO)c(=O)[nH]1 [ACYCLOVIR] | 0.7 µg/mL (≈ 3.11 µM) | 0.4 µg/mL (≈ 1.78 µM) |  |  | > 400 µg/mL |  | 0.02 µg/mL (≈ 0.0888 µM) |  |  |  | > 200 µg/mL |  | 2 µg/mL (≈ 8.88 µM) | 70 µg/mL (≈ 311 µM) | 0.7 µg/mL (≈ 3.11 µM) | 0.02 µg/mL (≈ 0.0888 µM) | > 400 µg/mL | 
3 | O=c1[nH]c(=O)n([C@H]2C[C@H](O)[C@@H](CO)O2)cc1/C=C/Br [BRIVUDINE] | 0.02 µg/mL (≈ 0.06 µM) | 0.004 µg/mL (≈ 0.012 µM) | > 100 µg/mL | 30 µg/mL (≈ 90.1 µM) | 2 µg/mL (≈ 6 µM) | 8 µg/mL (≈ 24 µM) | 0.004 µg/mL (≈ 0.012 µM) | 0.0015 µg/mL (≈ 0.0045 µM) | 0.0007 µg/mL (≈ 0.0021 µM) | > 400 µg/mL | > 200 µg/mL | > 100 µg/mL | 300 µg/mL (≈ 901 µM) | > 400 µg/mL | 70 µg/mL (≈ 210 µM) | 10 µg/mL (≈ 30 µM) | > 200 µg/mL | 
4 | Nc1nc2c(ncn2COC(CO)CO)c(=O)[nH]1 [GANCICLOVIR] | 0.001 µg/mL (≈ 0.00392 µM) | 0.007 µg/mL (≈ 0.0274 µM) | 6.2 µg/mL (≈ 24.3 µM) | 0.9 µg/mL (≈ 3.53 µM) | 70 µg/mL (≈ 274 µM) | 0.1 µg/mL (≈ 0.392 µM) | 0.004 µg/mL (≈ 0.0157 µM) | 0.072 µg/mL (≈ 0.282 µM) | 0.02 µg/mL (≈ 0.0784 µM) |  | 85 µg/mL (≈ 333 µM) | 3 µg/mL (≈ 11.8 µM) | 0.02 µg/mL (≈ 0.0784 µM) | 2 µg/mL (≈ 7.84 µM) | 0.02 µg/mL (≈ 0.0784 µM) | 0.004 µg/mL (≈ 0.0157 µM) | > 400 µg/mL | 
5 | O=c1[nH]c(=O)n([C@H]2C[C@H](O)[C@@H](CO)O2)cc1I [IDOXURIDINE] | 1 µg/mL (≈ 2.82 µM) | 0.2 µg/mL (≈ 0.565 µM) |  | 4 µg/mL (≈ 11.3 µM) | 0.7 µg/mL (≈ 1.98 µM) | 4 µg/mL (≈ 11.3 µM) | 0.2 µg/mL (≈ 0.565 µM) | 0.4 µg/mL (≈ 1.13 µM) | 0.17 µg/mL (≈ 0.48 µM) | > 400 µg/mL | > 50 µg/mL |  | 0.2 µg/mL (≈ 0.565 µM) | 70 µg/mL (≈ 198 µM) | 0.2 µg/mL (≈ 0.565 µM) | 0.2 µg/mL (≈ 0.565 µM) | > 400 µg/mL | 
